Screening data: PubChem BioAssay, several laboratories
Rows were chosen to be rich in hits. Some 2.4% of all compounds tested hit in one or more screens of this group.
aDG glyco act: activators of alpha-DG glycosylation, primary screen, uHTS, Pro5-aDG cells, AlphaScreen. alpha-DG glycosylation AlphaScreen (IIH6); 0% Pro5, 100% B10-LARGE cell signal. activation, % at 10 µM. actives 0.22% (n = 360,000). AID 624168, 2012;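 active means activation of at least 8% versus controls, or a plate z-score of at least 8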;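 further: Pro5 are CHO cells carrying HIG-tagged alpha-DG that lacks glycosylation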
697 NFkB inh: inhibitors of PMA/ionomycin-induced NF-kB reporter, 697 cells, primary screen, B-cell NF-kB inhibitor project, cell-based, luminescence, uHTS | 697 B-cell NF-kB luciferase reporter, 16 h | inhibition, % at 4 µM | actives 0.33% (n = 330,000) | AID 435022, 2010; in the data active means inhibition above about 35%
NR2E3 ag-1: inhibitors of NR2E3-RetCOR corepressor binding, primary screen, NR2E3 agonist project, biochemical, TR-FRET, GST-NR2E3, biotin-RetCOR; 1536-well; actives 0.12% (n = 320,000); AID 2300, 2010; inhibition of corepressor binding, % at 4.78 µM; Photoreceptor-specific nuclear receptor (Homo sapiens), Q9Y5X4;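 active means percent inhibition above the cutoff of mean plus 3 SD of all tested compounds, set per screening campaign, cut at about 20% in these data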;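 further: 0% = DMSO wells and 100% = biotin wells as full block of FRET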
Target sequence (Q9Y5X4 whole entry, looked up): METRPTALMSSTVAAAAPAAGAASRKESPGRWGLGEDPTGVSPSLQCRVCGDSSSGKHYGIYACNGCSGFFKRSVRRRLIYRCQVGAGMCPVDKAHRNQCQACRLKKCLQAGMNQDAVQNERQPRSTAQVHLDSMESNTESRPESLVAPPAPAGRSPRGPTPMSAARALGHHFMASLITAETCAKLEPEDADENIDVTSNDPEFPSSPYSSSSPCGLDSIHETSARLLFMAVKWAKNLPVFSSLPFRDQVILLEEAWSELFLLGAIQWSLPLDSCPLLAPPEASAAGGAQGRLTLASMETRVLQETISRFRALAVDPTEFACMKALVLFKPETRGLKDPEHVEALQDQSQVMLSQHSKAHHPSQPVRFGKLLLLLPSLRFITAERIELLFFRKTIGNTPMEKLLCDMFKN
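System: GST-tagged NR2E3 plus biotinylated RetCOR corepressor; Buffer or medium: pH 7.5 Tris-based buffer; Probe or stimulus: RetCOR corepressor, biotinylated, 7 nM; Doses: compound at 4.8 µM, single dose; Schedule: 5 h incubation at 4 °C; Technique: time-resolved FRET; Evaluation: percent inhibition of TR-FRET ratio; Replication: one well per compound, singlicate testing.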
MPTP block: mitochondrial permeability transition pore inhibitors, primary screen, biochemical, isolated mouse mitochondria, absorbance | Ca2+ swelling absorbance, 30 min | inhibition, % at 10 µM | actives 1.4% (n = 360,000);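 active means inhibition of 50% or more, scaled per plate between neutral and stimulator controls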;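 further: 0% = DMSO wells given calcium and 100% = 1 mM EGTA wells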
NR2E3 ag-2: NR2E3 agonists in two-hybrid cells, primary screen, cell-based, luminescence, CHO-S, Gal4-NCOR/VP16-NR2E3; inhibition of corepressor binding, % at 3.98 µM; luciferase; actives 0.35% (n = 360,000);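 active means inhibition above the mean of all tested compounds plus 3 SD, cut at about 70% in these data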;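 further: 0% = DMSO with NR2E3 transfected cells and 100% = cells lacking NR2E3 construct; higher means lower luciferase signal from less NR2E3 corepressor binding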
Jurkat NFkB inh: inhibitors of induced NF-kB luciferase reporter, primary screen, TCR NF-kB activation inhibitor project, cell-based, luminescence, uHTS; Jurkat, PMA/ionomycin-induced NF-kB luciferase reporter; inhibition, % at 4 µM; actives 0.53% (n = 330,000); in the data active means inhibition above about 50%
MPTP counter: fluorescence retest of MPTP screen hits in isolated mitochondria, single concentration; shares compounds with MPTP block; membrane potential, Rhodamine 123 fluorescence; inhibition, % at 10 µM; actives 78% (n = 5,000); AID 624504, 2012; in the data active means inhibition above about 22%;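 further: 0% = DMSO vehicle and 100% = positive control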
MPTP abs DR: mitochondrial permeability transition pore inhibitors, dose response, biochemical, absorbance, uHTS hits | shares compounds with MPTP block | isolated mitochondria swelling | IC50, µM | actives 58% (n = 780) | AID 651561, 2012; in the data active means IC50 below about 20 µM
MPTP cs DR: fluorescent counter-screen in isolated mitochondria, dose response, counter-screen for MPTP inhibitor project, biochemical, fluorescence, uHTS hits; shares compounds with MPTP block; isolated mitochondria counterscreen, fluorescence read-out; IC50, µM; actives 49% (n = 780); AID 651564, 2012; in the data active means IC50 below about 80 µM
* marks the source's active call; other numbers are inactive results; . = no result shown.

SMILES	aDG glyco act	697 NFkB inh	NR2E3 ag-1	MPTP block	NR2E3 ag-2	Jurkat NFkB inh	MPTP counter	others
CNCCC1Sc2ccccc2Oc2ccccc21 (stereo unspecified)	0	11	6	61*	-1	5	-6	MPTP abs DR=10*;MPTP cs DR=>80
CCC(C)Nc1nc(OC(C(F)(F)F)C(F)(F)F)nc(OC(C(F)(F)F)C(F)(F)F)n1 (stereo unspecified)	0	1	1	60*	3	1	60*
COc1ccc(CNCCC(c2ccc(F)cc2)c2ccc(OC)cc2)cc1 (stereo unspecified)	3	6	0	56*	0	-2	-8
CC12CCC(=O)N1C(C(=O)N1CCN(S(=O)(=O)c3cccc(Cl)c3)CC1)CS2 (stereo unspecified)	0	1	-2	2	-1	7	.
Cc1ccc(NC(=S)NCc2ccc(Cl)cc2)c(OC(F)F)c1	0	15	4	62*	-8	12	97*
Brc1ccc(-c2ccccc2)cc1	0	13	-1	1	0	6	.
O=C(/C=C/c1cc([N+](=O)[O-])ccc1OC(F)F)Nc1cccc(OC(F)F)c1	0	8	2	99*	0	-2	72*
CCN(CC)S(=O)(=O)c1cc(C)ccc1NC(=S)Nc1cccnc1	0	-10	-1	53*	-17	9	88*
C/C(=N\Nc1cccc([N+](=O)[O-])c1)c1cc(F)ccc1O	0	-95	4	85*	-68	-57	65*
O=C(NCc1ccccc1)c1sc(=S)n2c1[nH]c(=O)c1ccccc12	0	10	-2	86*	7	-12	89*
CC1CCCCC1NC(=O)C1CCN(S(=O)(=O)c2cccc3nonc23)CC1 (stereo unspecified)	0	12	5	0	2	8	.
Cn1c(-c2ncc(F)cc2F)cc2onc(-c3c(F)cccc3Cl)c2c1=O	0	-99	.	-1	-93	0	.
CN(C)c1ncnc2c1ncn2[C@H]1CN(Cc2ccc(Cl)cc2)C[C@@H](CO)O1	0	.	.	-1	0	.	.
C[C@@H]1CN([C@H](C)CO)C(=O)CCCn2nncc2CO[C@@H]1CN(C)S(=O)(=O)c1ccc(Cl)cc1	0	.	.	-2	-5	.	.
Cc1cc(=O)oc2cc(OCC(=O)OCC(=O)NC3CC3)ccc12	0	8	3	0	-19	-8	.
Cc1cc(C(F)(F)F)c(C#N)c(SCC(=O)Nc2nc3cc(Br)ccc3s2)n1	0	-108	0	87*	25	-22	12	MPTP abs DR=16*;MPTP cs DR=3.2*
CCC(C(=O)n1cccc1C#N)c1ccccc1C (stereo unspecified)	0	24	0	0	-1	-3	.
Cc1ccc(CN(Cc2cc3cccc(C)c3[nH]c2=O)C(=S)NCCCN(C)C)cc1	1	-7	1	65*	-8	0	-13	MPTP abs DR=12*;MPTP cs DR=>80
CCOC(=O)C1CCN(CCCSc2ccc(C)cc2)CC1	0	.	-2	-2	29	.	.
